How the values were obtained:
PBMC [1] = assay: Antiviral activity against drug-resistant HIV-1 virus (M184v) in Human peripheral blood mononuclear (PBM) cells; type: functional
Method in brief: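 PHA-stimulated (2-3 days) human PBM cells from seronegative donors infected 1 h in bulk with molecular clone HIV-1 M184Vpitt, then cultured with 10-fold serial compound dilutions in IL-2–supplemented RPMI-1640, 5 days, 37 °C, 5% CO2. Supernatant virus pelleted and assayed for RT activity (poly(rA)·oligo(dT), 3H-TTP, 2 h, 37 °C). EC50/EC90 from concentration-response curves by median effect method.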

PBMC [2] = assay: Antiviral activity against wild type HIV virus(xxBRU) in Human peripheral blood mononuclear (PBM) cells; type: functional
Method in brief: (§1)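 PHA-stimulated (2-3 days) human PBM cells from healthy seronegative donors, Ficoll-Hypaque isolated; bulk infection 1 h (HIV-1 LAI reference; xxBru clone), 100 TCID50/1×10^7 cells (flask) or 200 TCID50/6×10^5 cells/well; 10-fold serial dilutions; RPMI-1640, 16% FBS, IL-2, DEAE-dextran; 5 days 37 °C; supernatant RT activity (poly(rA)·oligo(dT), 3H-TTP); EC50/EC90 by median effect method.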

PBMC [3] = assay: (§2) Anti-HIV activity in Human peripheral blood mononuclear (PBM) cells; type: functional; method in brief: as §1
[4] = Compounds were evaluated for their potential toxic effect on uninfected […] cells; type: ADME, cell-based; settings: Chlorocebus sabaeus
Method in brief: (§3)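 Uninfected cells were seeded in 10-fold serial drug dilutions: Vero at 5×10^3, CEM at 2.5×10^3 and PHA-stimulated PBM at 5×10^4 cells/well. Vero were incubated 3 days, CEM 4 days and PBM 5 days, at 37 °C in 5% CO2. MTT was added overnight, followed by solubilization for 5 h and reading at 570 nm. IC50 was derived by the median effect method.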

[5] = Compounds were evaluated for their potential toxic effect on uninfected PHA-stimulated human Peripheral blood mononuclear (PBM) cells; type: ADME; method in brief: as §3
[6] = Compounds were evaluated for their potential toxic effect on uninfected PHA-stimulated human T-lymphoblastoid cell line (CEM); type: ADME; method in brief: as §3
PBMC [7] = assay: as §2; type: functional, cell-based; method in brief: as §1

Structure (SMILES)	EC90 (PBMC [1])	EC90 (PBMC [2])	EC90 (PBMC [3])	IC50 [4]	IC50 [5]	IC50 [6]	EC50 (PBMC [7])
Cc1cn([C@H]2C[C@H](N=[N+]=[N-])[C@@H](CO)O2)c(=O)[nH]c1=O [ZIDOVUDINE]	0.003 µM	0.01 µM	0.01 µM	29 µM	> 100 µM	14.3 µM	
O=c1ccn([C@@H]2C=C(F)[C@H](CO)S2)c(=O)[nH]1			> 100 µM	> 100 µM	> 100 µM	> 100 µM	> 100 µM
Nc1ccn([C@@H]2CS[C@H](CO)O2)c(=O)n1 [LAMIVUDINE]		0.08 µM					
Nc1ncnc2c1ncn2[C@@H]1C=C(F)[C@H](CO)S1			57 µM	> 100 µM	> 100 µM	> 100 µM	14.9 µM
Nc1ccn([C@H]2C=C(F)[C@@H](CO)S2)c(=O)n1			> 100 µM	> 100 µM	> 100 µM	> 100 µM	> 100 µM
Cc1cn([C@H]2C=C(F)[C@@H](CO)S2)c(=O)[nH]c1=O			> 100 µM	> 100 µM	> 100 µM	> 100 µM	> 100 µM
O=c1ccn([C@H]2C=C(F)[C@@H](CO)S2)c(=O)[nH]1			> 100 µM	> 100 µM	> 100 µM	> 100 µM	> 100 µM
OC[C@H]1S[C@@H](n2cnc3c(O)ncnc32)C=C1F			> 100 µM	> 100 µM	> 100 µM	> 100 µM	> 100 µM
Nc1nc(=O)n([C@H]2C=C(F)[C@@H](CO)S2)cc1F			> 100 µM	> 100 µM	> 100 µM	> 100 µM	> 100 µM
Cc1cn([C@@H]2C=C(F)[C@H](CO)S2)c(=O)[nH]c1=O			> 100 µM	> 100 µM	> 100 µM	≥ 100 µM	> 100 µM
Nc1ncnc2c1ncn2[C@H]1C=C(F)[C@@H](CO)S1			> 100 µM	> 100 µM	> 100 µM	> 100 µM	> 100 µM
Nc1nc(O)c2ncn([C@H]3C=C(F)[C@@H](CO)S3)c2n1			> 100 µM	> 100 µM	> 100 µM	> 100 µM	23.4 µM
Nc1nc(=O)n([C@@H]2C=C(F)[C@H](CO)S2)cc1F	> 100 µM	0.35 µM	0.35 µM	88.1 µM	> 100 µM	> 100 µM	0.031 µM
Nc1nc(O)c2ncn([C@@H]3C=C(F)[C@H](CO)S3)c2n1			> 100 µM	> 100 µM	> 100 µM	> 100 µM	43.9 µM
Nc1ccn([C@@H]2C=C(F)[C@H](CO)S2)c(=O)n1	> 100 µM	1.7 µM	1.7 µM	> 100 µM	> 100 µM	> 100 µM	0.13 µM
OC[C@@H]1S[C@H](n2cnc3c(O)ncnc32)C=C1F			> 100 µM	> 100 µM	> 100 µM	> 100 µM	> 100 µM
